From ChEMBL document CHEMBL1153386, “Allopregnanolone (3alpha-hydroxy-5alpha-pregnan-20-one) derivatives with a polar chain in position 16alpha: synthesis and activity” (J Med Chem, 2009)

Legend:
[1] = Displacement of [35S]TBPS from Wistar rat brain GABAA receptor
Outline: (§1)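 Whole-brain membranes from adult male Wistar rats, resuspended in 20 mM KH2PO4/200 mM KCl, pH 7.4. Incubated 60 min at 37 °C with 2 nM [35S]TBPS, 1 µM GABA and steroid at 1 nM–10 µM. Nonspecific binding defined with 200 µM picrotoxinin. Binding expressed as % of DMSO control samples.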

Rattus norvegicus [2] = species: Rattus norvegicus; experiment: Displacement of [35S]TBPS from Wistar rat brain GABAA receptor relative to control; outline: as §1
Rattus norvegicus [3] = species: Rattus norvegicus; experiment: Displacement of [35S]TBPS from Wistar rat brain GABAA receptor at 100 nM relative to control; outline: as §1

| SMILES | IC50 [1] [nM] | Imax (Rattus norvegicus [2]) [%] | inhibition (Rattus norvegicus [3]) [%] |
| --- | --- | --- | --- |
| CC(=O)[C@H]1[C@H](CC(=O)O)C[C@H]2[C@@H]3CC[C@H]4C[C@H](O)CC[C@]4(C)[C@H]3CC[C@@]21C | 40 | 19 | – |
| NC(=O)OCC(COC(N)=O)c1ccccc1 [FELBAMATE] | 95 | 18 | – |
| CC(=O)[C@H]1CC[C@H]2[C@@H]3CC[C@H]4C[C@H](O)CC[C@]4(C)[C@H]3CC[C@]12C [BREXANOLONE] | 80 | 79 | – |
| CC(=O)[C@H]1[C@H](CCOC(N)=O)C[C@H]2[C@@H]3CC[C@H]4C[C@H](O)CC[C@]4(C)[C@H]3CC[C@@]21C | 750 | 61 | – |
| CC(=O)[C@H]1[C@H](OCCO)C[C@H]2[C@@H]3CC[C@H]4C[C@H](O)CC[C@]4(C)[C@H]3CC[C@@]21C | – | – | < 15 |
| CC(=O)[C@H]1[C@H](OCC(O)CO)C[C@H]2[C@@H]3CC[C@H]4C[C@H](O)CC[C@]4(C)[C@H]3CC[C@@]21C (stereo partly drawn) | – | – | < 15 |
| CC(=O)[C@H]1[C@H](C(COC(N)=O)COC(N)=O)C[C@H]2[C@@H]3CC[C@H]4C[C@H](O)CC[C@]4(C)[C@H]3CC[C@@]21C | 86 | 26 | – |
| CC(=O)[C@H]1[C@H](CC#N)C[C@H]2[C@@H]3CC[C@H]4C[C@H](O)CC[C@]4(C)[C@H]3CC[C@@]21C | – | – | < 15 |
| CC(=O)[C@H]1[C@H](OCCOCCO)C[C@H]2[C@@H]3CC[C@H]4C[C@H](O)CC[C@]4(C)[C@H]3CC[C@@]21C | – | – | < 15 |
| CC(=O)[C@H]1[C@H](CC(N)=O)C[C@H]2[C@@H]3CC[C@H]4C[C@H](O)CC[C@]4(C)[C@H]3CC[C@@]21C | – | – | < 15 |
| CC(=O)[C@H]1[C@H](C(CO)CO)C[C@H]2[C@@H]3CC[C@H]4C[C@H](O)CC[C@]4(C)[C@H]3CC[C@@]21C | – | – | < 15 |
| CC(=O)[C@H]1[C@H](CCOC(N)=O)C[C@H]2[C@@H]3CC[C@H]4C[C@H](OC(N)=O)CC[C@]4(C)[C@H]3CC[C@@]21C | 300 | 59 | – |
